Experimental data reported in ChEMBL document CHEMBL1123507, “Antipicornavirus activity of substituted phenoxybenzenes and phenoxypyridines” (J Med Chem, 1986).
Converted amounts (≈) assume the structure as drawn.

Experiments:
[1] = tested on: HeLa; assay: Cytotoxicity concentration in HeLa cells; format: cell-based; settings: human
In short: (§1)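 HeLa monolayers were seeded at (1.0-1.3) × 10^5 cells/well, grown 24 h at 36 °C in 5% CO2 to 60–75% cover, then refed with maintenance medium (1-2% heat-inactivated FCS) containing two-fold serial compound dilutions made from a 200 μg/mL stock in Me2SO/medium, with final Me2SO ≤0.1%. Cells were challenged with 10-100 TCID50 virus, and CPE was read microscopically at 48 and 72 h. MIC50 was the lowest concentration giving ≥50% CPE reduction versus virus control. Cytotoxicity was the lowest concentration causing cell death, a growth change or a morphology change in uninfected cultures.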

[2] = tested on: Enterovirus; assay: Lowest concentration to reduce viral effect by 50% or more against Rhinovirus (RV)-1A; format: functional; in short: as §1
[3] = tested on: Coxsackievirus; assay: Lowest concentration to reduce viral effect by 50% or more against coxsackie virus A21; format: functional; in short: as §1
[4] = tested on: Enterovirus; assay: Lowest concentration to reduce viral effect by 50% or more against Rhinovirus (RV)-2; format: functional; in short: as §1
[5] = tested on: Coxsackievirus; assay: Ratio of the MIC50 of 6-(4-Nitro-phenoxy)-nicotinonitrile compared to compound obtained in the same test for coxsackie A21; format: functional
In short: (§2)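 Relative activity was calculated as the MIC50 of the positive control 5-cyano-2-(4-nitrophenoxy)pyridine divided by the MIC50 of the test compound. Both were measured in parallel in the same HeLa CPE test (48/72 h microscopic reading) against RV-1A, RV-2 or coxsackievirus A21.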

[6] = tested on: Enterovirus; assay: Ratio of the MIC50 of 6-(4-Nitro-phenoxy)-nicotinonitrile compared to compound obtained in the same test for Rhinovirus (RV)-2; format: functional; in short: as §2

MIC50 [2] [µM]	MIC50 [3] [µM]	MIC50 [4] [µM]	SMILES	Toxicity [1] [µM]	Relative activity [5]	Relative activity [6]
> 334	1 (≈ 0.299 µg/mL)	> 334	N#Cc1cc(Cl)ccc1Oc1ccc(Cl)c(Cl)c1	> 334	5.2	
79 (≈ 25.1 µg/mL)	157 (≈ 50 µg/mL)	157 (≈ 50 µg/mL)	CS(=O)(=O)c1cccnc1Oc1ccc(Cl)c(Cl)c1	157		
4.5 (≈ 1.26 µg/mL)	2.2 (≈ 0.614 µg/mL)	9 (≈ 2.51 µg/mL)	N#Cc1cc(N)ccc1Oc1ccc(Cl)c(Cl)c1	9	11.8	
> 304	19 (≈ 6.25 µg/mL)	> 304	O=[N+]([O-])c1ccc(Oc2ccc(Cl)c(Cl)c2)c([N+](=O)[O-])c1	19		
1.6 (≈ 0.607 µg/mL)	1.6 (≈ 0.607 µg/mL)	1.6 (≈ 0.607 µg/mL)	O=S(=O)(c1ccccc1)c1ccc(Oc2ccc(Cl)c(Cl)c2)cc1	3.3		
> 267	> 267	16.7 (≈ 6.05 µg/mL)	CS(=O)(=O)c1ccc(Oc2ccc(Cl)c(Cl)c2)c([N+](=O)[O-])c1	> 267		3.1
79 (≈ 25.1 µg/mL)	5 (≈ 1.59 µg/mL)	79 (≈ 25.1 µg/mL)	CS(=O)(=O)c1ccnc(Oc2ccc(Cl)c(Cl)c2)c1	157	10.4	
15 (≈ 4.98 µg/mL)	18.7 (≈ 6.21 µg/mL)	18.7 (≈ 6.21 µg/mL)	CS(=O)(=O)c1ccc(Oc2ccc(Cl)c(Cl)c2)c(N)c1	19		
> 379	23.7 (≈ 6.26 µg/mL)	> 379	N#Cc1ccccc1Oc1ccc(Cl)c(Cl)c1	379	1.1	
> 292	> 292	18.3 (≈ 6.26 µg/mL)	CS(=O)(=O)c1ccc(Oc2ccc(Cl)c(Cl)c2)c(C#N)c1	292		2.8
	16.2 (≈ 5.01 µg/mL)	16.2 (≈ 5.01 µg/mL)	N#Cc1cc(Oc2ccc(Cl)c(Cl)c2)ccc1[N+](=O)[O-]	162	1.2	1.2

Further lines, the compound ahead of its results:

SMILES	MIC50 [2] [µM]	MIC50 [3] [µM]	MIC50 [4] [µM]	Toxicity [1] [µM]	Relative activity [5]	Relative activity [6]
COc1ccccc1Oc1ccc([N+](=O)[O-])cc1C#N	9.2 (≈ 2.49 µg/mL)	18.5 (≈ 5 µg/mL)	9.2 (≈ 2.49 µg/mL)	18.5		
CS(=O)(=O)c1ccc(Oc2cccc(Cl)c2)cc1		22.1 (≈ 6.25 µg/mL)	22.1 (≈ 6.25 µg/mL)	88	0.59	1.2
CS(=O)(=O)c1ccc(Oc2ccccc2Cl)cc1	88 (≈ 24.9 µg/mL)	11 (≈ 3.11 µg/mL)	44.2 (≈ 12.5 µg/mL)	88	1.2	
N#Cc1cc([N+](=O)[O-])ccc1Oc1ccc(C(=O)c2ccccc2)cc1	> 291	36.3 (≈ 12.5 µg/mL)	> 291	> 291	1.4	
N#Cc1cc([N+](=O)[O-])ccc1Oc1ccccc1C(F)(F)F	> 324	32 (≈ 9.86 µg/mL)	3.9 (≈ 1.2 µg/mL)	32		3.3
CS(=O)(=O)c1ccc(Oc2ccc([N+](=O)[O-])cc2C#N)cc1	> 314	2 (≈ 0.637 µg/mL)	39.3 (≈ 12.5 µg/mL)	> 314	2.6	1.3
CS(=O)(=O)c1ccc(Oc2ccc(C(=O)c3ccccc3)cc2)cc1	> 284	0.88 (≈ 0.31 µg/mL)	142 (≈ 50 µg/mL)	> 284	5.9	
CS(=O)(=O)c1ccc(Oc2ccc(O)cc2)cc1	94.7 (≈ 25 µg/mL)	> 189	94.7 (≈ 25 µg/mL)	95		
CS(=O)(=O)c1ccc(Oc2ccc(C#N)cc2)cc1		11.4 (≈ 3.12 µg/mL)	45.8 (≈ 12.5 µg/mL)	183	2.3	0.56
CC(=O)c1ccc(Oc2ccc(C#N)cn2)cc1	210 (≈ 50 µg/mL)	53 (≈ 12.6 µg/mL)		420	0.02	
